Source: ChEMBL document CHEMBL4368870, “Design, synthesis and biological evaluation of novel 2-phenyl pyrimidine derivatives as potent Bruton's tyrosine kinase (BTK) inhibitors” (Medchemcomm, 2019)
Active and inactive are the calls of the source. The rule behind the calls is not given here.

What was measured:
HL-60 = experiment: Antiproliferative activity against human HL60 cells after 48 hrs by MTT assay; assay type: functional, cell-based; settings: HL-60, 48 h
In short: (§1)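 Cell proliferation read by MTT in three […] (HL60, Raji, Ramos), all said to over-express BTK. IC50 values were determined for each line.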

Raji [1] = experiment: Antiproliferative activity against human Raji cells after 48 hrs by MTT assay; assay type: functional, cell-based; in short: as §1
Ramos [2] = experiment: Antiproliferative activity against human Ramos cells after 48 hrs by MTT assay; assay type: functional, cell-based; in short: as §1
Raji [3] = experiment: Antiproliferative activity against human Raji cells at 5 uM by MTT assay; assay type: functional, cell-based; settings: TDE = time-dependent effect
In short: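 Raji cells, proliferation by MTT; viability followed over treatment time at 5 μM.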

Ramos [4] = experiment: Induction of apoptosis in human Ramos cells assessed as viable cells at 5 uM after 48 hrs by propidium iodide staining-based flow cytometric analysis (reference value: 96.83%); assay type: functional; settings: read-out: Activity
Ramos [5] = experiment: Induction of apoptosis in human Ramos cells assessed as early apoptotic cells at 5 uM after 48 hrs by propidium iodide staining-based flow cytometric analysis (reference value: 1.08%); assay type: functional
Ramos [6] = experiment: Induction of apoptosis in human Ramos cells assessed as late apoptotic cells at 5 uM after 48 hrs by propidium iodide staining-based flow cytometric analysis (reference value: 0.98%); assay type: functional
Ramos [7] = experiment: Induction of apoptosis in human Ramos cells assessed as necrotic cells at 5 uM after 48 hrs by propidium iodide staining-based flow cytometric analysis (reference value: 1.11%); assay type: functional
Ramos [8] = experiment: Cell cycle arrest in human Ramos cells assessed as accumulation of cells at G0/G1 phase at 5 uM after 48 hrs by propidium iodide staining-based flow cytometric analysis (reference value: 24.65%); assay type: functional
In short: (§2)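 Ramos cells incubated 48 h with 5 μM test agent, DMSO as blank control; DNA content by flow cytometry gives the share of cells in each cell-cycle phase.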

Ramos [9] = experiment: Cell cycle arrest in human Ramos cells assessed as accumulation of cells at S phase at 5 uM after 48 hrs by propidium iodide staining-based flow cytometric analysis (reference value: 71.08%); assay type: functional; in short: as §2
Ramos [10] = experiment: Cell cycle arrest in human Ramos cells assessed as accumulation of cells at G2/M phase at 5 uM after 48 hrs by propidium iodide staining-based flow cytometric analysis (reference value: 4.26%); assay type: functional; in short: as §2
Ramos [11] = experiment: Cell cycle arrest in human Ramos cells assessed as apoptotic cells at 5 uM after 48 hrs by propidium iodide staining-based flow cytometric analysis (reference value: 5.03%); assay type: functional
Raji [12] = experiment: Antiproliferative activity against human Raji cells at 40 uM after 72 hrs by MTT assay relative to control; assay type: functional
In short: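 Raji cells were exposed to the compound over a range of concentrations and treatment times, with the MTT-based viability read-out taken up to 72 h. The 40 μM, 72 h point is expressed as viability relative to control.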

[13] = biological target: Tyrosine-protein kinase BTK (Homo sapiens) (UniProt Q06187); experiment: Inhibition of BTK phosphorylation at Tyr223 residue in human Ramos cells at 100 to 9000 nM after 24 hrs by Western blot analysis; assay type: cell-based
[14] = biological target: Tyrosine-protein kinase BTK (Homo sapiens) (UniProt Q06187); experiment: Inhibition of BTK in human Ramos cells assessed as reduction in PLCgamma-2 phosphorylation at Try1217 residue at 100 to 9000 nM after 24 hrs by Western blot analysis; assay type: cell-based

Chain of Tyrosine-protein kinase BTK (Homo sapiens) (Q06187 whole entry): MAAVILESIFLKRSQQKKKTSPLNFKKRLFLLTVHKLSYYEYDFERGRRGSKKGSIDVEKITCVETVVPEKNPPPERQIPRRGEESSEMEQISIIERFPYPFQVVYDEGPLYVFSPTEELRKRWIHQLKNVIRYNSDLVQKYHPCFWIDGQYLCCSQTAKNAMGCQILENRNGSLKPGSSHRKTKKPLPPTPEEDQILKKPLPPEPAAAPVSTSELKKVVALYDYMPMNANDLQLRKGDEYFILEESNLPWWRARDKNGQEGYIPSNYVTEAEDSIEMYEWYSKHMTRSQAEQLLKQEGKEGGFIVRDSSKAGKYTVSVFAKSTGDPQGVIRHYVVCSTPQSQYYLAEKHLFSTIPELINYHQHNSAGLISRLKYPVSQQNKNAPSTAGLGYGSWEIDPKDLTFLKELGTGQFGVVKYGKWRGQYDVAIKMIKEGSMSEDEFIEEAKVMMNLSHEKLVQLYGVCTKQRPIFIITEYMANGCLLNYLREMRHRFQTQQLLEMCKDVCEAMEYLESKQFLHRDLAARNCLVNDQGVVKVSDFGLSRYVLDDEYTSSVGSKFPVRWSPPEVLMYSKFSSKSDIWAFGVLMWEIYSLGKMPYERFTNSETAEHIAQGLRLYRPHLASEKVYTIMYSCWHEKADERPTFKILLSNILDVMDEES

SMILES | IC50 (HL-60) [µM] | IC50 (Raji [1]) [µM] | IC50 (Ramos [2]) [µM] | Activity (Raji [3]) | viability at 5 µM (Ramos [4]) [%] | Activity (Ramos [5]) [%] | Activity (Ramos [6]) [%] | Activity (Ramos [7]) [%] | Activity (Ramos [8]) [%] | Activity (Ramos [9]) [%] | Activity (Ramos [10]) [%] | Activity (Ramos [11]) [%] | Activity (Raji [12]) [%] | inhibition [13] | inhibition [14]
C=CC(=O)N1CCC[C@@H](n2nc(-c3ccc(Oc4ccccc4)cc3)c3c(N)ncnc32)C1 [IBRUTINIB] | 3.57 | 14.5 | 2.31 | Tde | 91.8 | 5.12 | 2.71 | 0.37 | 30.5 | 65.18 | 4.26 | 4.33 | – | – | –
C=CC(=O)Nc1ccc(-c2nc(Cl)cc(Nc3ccc(C(=O)N4CCOCC4)cc3)n2)cc1 | 5.94 | 14.7 | 7.24 | – | – | – | – | – | – | – | – | – | – | – | –
C=CC(=O)Nc1ccc(-c2nc(Cl)cc(Nc3ccc(C(=O)N(CC)CC)cc3)n2)cc1 | 9.34 | 12.5 | 11.2 | – | – | – | – | – | – | – | – | – | – | – | –
C=CC(=O)Nc1ccc(-c2nc(Cl)cc(Nc3ccc(C(=O)N(C)C)cc3)n2)cc1 | > 50 | 42.9 | > 50 | – | – | – | – | – | – | – | – | – | – | – | –
C=CC(=O)Nc1ccc(-c2nc(Cl)cc(Nc3ccc(C(=O)Nc4cccc(C)c4)cc3)n2)cc1 | 3.66 | 6.98 | 5.39 | Tde | 61.3 | 25.8 | 12.7 | 0.23 | 36.27 | 59.51 | 4.21 | 13.91 | 90 | Active | Active
C=CC(=O)Nc1ccc(-c2nc(Cl)cc(Nc3ccc(C(=O)Nc4cc(C)ccc4C)cc3)n2)cc1 | 14.9 | 20.9 | 16.8 | – | – | – | – | – | – | – | – | – | – | – | –
C=CC(=O)Nc1ccc(-c2nc(Cl)cc(Nc3ccc(C(=O)Nc4cc(C(F)(F)F)cc(C(F)(F)F)c4)cc3)n2)cc1 | 4.79 | 9.36 | 6.18 | – | – | – | – | – | – | – | – | – | – | – | –
C=CC(=O)Nc1ccc(-c2nc(Cl)cc(Nc3ccc(C(=O)N4CCCC4)cc3)n2)cc1 | 15.8 | 19.2 | 10.4 | – | – | – | – | – | – | – | – | – | – | – | –
